Experimental data: PMC8327296 (Journal of medicinal chemistry, 2018)

Tests used:
[1] = molecular target: T1, A1R (Homo sapiens, UniProt P30542); test: Competition radioligand binding, human A1R
T1 sequence (P30542 1-326): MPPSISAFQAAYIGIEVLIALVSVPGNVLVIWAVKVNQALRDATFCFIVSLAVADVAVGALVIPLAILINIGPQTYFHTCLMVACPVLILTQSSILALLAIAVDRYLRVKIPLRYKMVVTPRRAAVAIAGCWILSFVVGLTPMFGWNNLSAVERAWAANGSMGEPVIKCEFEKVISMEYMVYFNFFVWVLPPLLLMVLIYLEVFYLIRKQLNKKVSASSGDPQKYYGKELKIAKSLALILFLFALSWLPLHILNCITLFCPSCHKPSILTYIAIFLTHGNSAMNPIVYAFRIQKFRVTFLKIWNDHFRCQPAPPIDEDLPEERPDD
Procedure, shortened: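 Membranes from HEK293 cells expressing recombinant human A1R (DMEM, 10% FBS, 37 °C, 5% CO2), treated with adenosine deaminase 3 units/mL for 30 min at 37 °C. 20 μg protein per tube incubated 60 min at 25 °C in 50 mM Tris·HCl with 10 mM MgCl2, 0.5 nM [3H]8-cyclopentyl-1,3-dipropylxanthine and varied test compound. Nonspecific binding defined with 10 μM XAC. Bound ligand collected on GF/B filters and counted by scintillation. Ki by Cheng–Prusoff; mean ± SEM of 2–4 experiments in duplicate.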

[2] = molecular target: T2, recombinant A3R (human) (Homo sapiens, UniProt P0DMS8); test: Competition radioligand binding, human A3R; details: for inhibition at 1 µM: read-out: % inhib., A3
T2 sequence (P0DMS8 1-318): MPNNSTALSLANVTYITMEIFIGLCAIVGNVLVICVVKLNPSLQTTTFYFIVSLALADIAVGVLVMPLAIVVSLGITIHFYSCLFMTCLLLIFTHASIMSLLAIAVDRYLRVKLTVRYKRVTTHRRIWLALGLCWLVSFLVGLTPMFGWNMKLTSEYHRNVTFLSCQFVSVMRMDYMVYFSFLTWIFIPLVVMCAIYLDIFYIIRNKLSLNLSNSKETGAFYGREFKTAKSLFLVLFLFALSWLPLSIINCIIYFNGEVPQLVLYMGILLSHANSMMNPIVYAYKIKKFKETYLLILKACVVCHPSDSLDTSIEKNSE

[3] = molecular target: T3, recombinant A2BR (human) (Homo sapiens, UniProt P29275); test: Competition radioligand binding, human A2BR
T3 sequence (P29275 1-332): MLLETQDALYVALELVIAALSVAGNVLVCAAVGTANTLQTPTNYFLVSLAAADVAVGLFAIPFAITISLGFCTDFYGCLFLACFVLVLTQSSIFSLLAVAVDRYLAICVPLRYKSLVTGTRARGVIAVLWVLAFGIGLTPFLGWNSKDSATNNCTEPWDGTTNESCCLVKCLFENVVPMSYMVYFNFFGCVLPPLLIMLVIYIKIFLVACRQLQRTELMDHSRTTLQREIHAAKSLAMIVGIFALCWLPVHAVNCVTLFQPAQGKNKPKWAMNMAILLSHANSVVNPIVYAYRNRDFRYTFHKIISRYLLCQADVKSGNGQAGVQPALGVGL
Procedure, shortened: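 Adenosine deaminase-treated membranes (3 units/mL, 30 min, 37 °C) of HEK293 cells carrying recombinant human A2BR. […] Nonspecific binding with 100 μM XAC. GF/B filtration, scintillation counting. Ki via Cheng–Prusoff, mean ± SEM of 2–4 experiments in duplicate.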

[4] = molecular target: T1, A1R; test: cAMP accumulation assay; format: cell-based; details: for Emax: HEK293, read-out: A1 functional efficacy (Emax %)
Procedure, shortened: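 HEK293 cells expressing A1R seeded at 1,000 cells/well on poly-D-lysine and kept overnight at 37 °C. Preincubated 30 min at 37 °C with adenosine deaminase 3 units/ml, rolipram 10 μM and the A2B antagonist PSB603 1 μM. Agonist applied 20 min, then forskolin 10 μM for 15 min at 37 °C. Cells lysed in 0.3% Tween-20 and cAMP measured by AlphaScreen. Emax relative to a reference agonist set at 100%.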

[5] = molecular target: recombinant A2AR (human) (Homo sapiens, UniProt P29274); test: Competition radioligand binding, human A2AR; details: for inhibition at 1 µM: read-out: % inhib., A2A
Procedure, shortened: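 Human A2AR expressed in HEK293 cells; membranes treated with adenosine deaminase 3 units/mL for 30 min at 37 °C. […] Nonspecific binding with 10 μM XAC. Filtration on GF/B, scintillation counting. Ki by Cheng–Prusoff, mean ± SEM of 2–4 experiments in duplicate.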

[6] = molecular target: T4, A1R, rat brain membranes (forebrain) (Rattus norvegicus, UniProt P25099); test: Competition radioligand binding, rat brain homogenates
T4 sequence (P25099 1-326): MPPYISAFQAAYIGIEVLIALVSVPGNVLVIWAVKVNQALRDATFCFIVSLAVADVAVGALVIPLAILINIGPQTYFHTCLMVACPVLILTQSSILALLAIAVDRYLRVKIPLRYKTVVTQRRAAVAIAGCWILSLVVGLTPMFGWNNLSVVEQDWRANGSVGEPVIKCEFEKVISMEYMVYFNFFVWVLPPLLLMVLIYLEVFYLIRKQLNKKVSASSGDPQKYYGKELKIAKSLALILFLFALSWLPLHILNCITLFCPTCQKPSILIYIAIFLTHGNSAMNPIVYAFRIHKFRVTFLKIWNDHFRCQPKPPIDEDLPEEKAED
Procedure, shortened: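 Rat forebrain homogenate incubated 60 min at 25 °C in 50 mM Tris·HCl with 10 mM MgCl2, 0.5 nM [3H]8-cyclopentyl-1,3-dipropylxanthine and varied test compound. Nonspecific binding defined with 10 μM XAC. Separation by GF/B filtration with 3 ice-cold buffer washes, then scintillation counting. IC50 converted to Ki by Cheng–Prusoff; mean ± SEM of 2–4 experiments in duplicate.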

[7] = molecular target: A2AR, rat brain membranes (striatum) (Rattus norvegicus, UniProt P30543); test: Competition radioligand binding, rat brain homogenates
Procedure, shortened: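 Rat striatum homogenate incubated 60 min at 25 °C in 50 mM Tris·HCl/10 mM MgCl2 with 0.8 nM [3H]ZM241385 and varied test compound. Nonspecific binding defined with 10 μM XAC. GF/B filtration with 3 ice-cold washes, then scintillation counting. Ki from IC50 by Cheng–Prusoff; mean ± SEM of 2–4 experiments in duplicate.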

[8] = Small animal PET, brain uptake in rats; format: in vivo, rat; details: 11C-labelled compound; for BBB permeability: rat pilot PET study; for standard uptake value (SUV), brain uptake: rat, whole brain, 10 min after intravenous administration
Procedure, shortened: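 Male Wistar rats (2–3 months, 318 ± 40 g) under 2–5% isoflurane, temperature held near 36.9 °C. After a 10 min transmission scan, 20.8–37.0 MBq 11C-labelled test compound in saline infused iv (tail vein or penile catheter, 600 μL/min). 90 min dynamic list-mode microPET, template coregistration, regional time-activity curves. Test–retest (n=3) 30 min later; blocking drugs given 10 min before the second injection.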

Sequence of recombinant A2AR (human) (P29274 whole entry): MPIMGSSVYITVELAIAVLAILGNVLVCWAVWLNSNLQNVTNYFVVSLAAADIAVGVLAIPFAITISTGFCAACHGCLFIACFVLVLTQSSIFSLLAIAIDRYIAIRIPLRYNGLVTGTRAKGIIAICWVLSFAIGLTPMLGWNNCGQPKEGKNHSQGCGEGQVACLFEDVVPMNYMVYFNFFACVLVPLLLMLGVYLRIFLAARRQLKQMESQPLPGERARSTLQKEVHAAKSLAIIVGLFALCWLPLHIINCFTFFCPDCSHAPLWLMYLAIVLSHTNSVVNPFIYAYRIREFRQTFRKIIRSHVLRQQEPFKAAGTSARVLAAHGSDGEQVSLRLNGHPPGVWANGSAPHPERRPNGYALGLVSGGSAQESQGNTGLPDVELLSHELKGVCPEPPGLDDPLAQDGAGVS
Sequence of A2AR, rat brain membranes (striatum) (P30543 whole entry): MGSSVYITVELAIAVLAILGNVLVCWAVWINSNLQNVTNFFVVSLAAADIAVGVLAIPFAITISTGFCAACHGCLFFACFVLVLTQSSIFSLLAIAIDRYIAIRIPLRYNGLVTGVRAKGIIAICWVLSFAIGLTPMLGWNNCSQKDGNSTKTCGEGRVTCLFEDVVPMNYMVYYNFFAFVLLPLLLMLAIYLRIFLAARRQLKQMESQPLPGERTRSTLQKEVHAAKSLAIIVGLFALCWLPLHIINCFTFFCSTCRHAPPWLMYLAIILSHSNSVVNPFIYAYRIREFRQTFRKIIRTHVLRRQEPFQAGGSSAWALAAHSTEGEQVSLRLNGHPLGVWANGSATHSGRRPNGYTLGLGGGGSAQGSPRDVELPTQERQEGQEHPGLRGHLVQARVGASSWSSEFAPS

Row | SMILES | Ki [1] [nM] | Ki [3] [nM] | Emax [4] [%] | Ki [2] [nM] | Ki [5] [nM] | other results
1 | COc1ccc(-c2nc(SCc3cccc(C)n3)nc(N)c2C#N)cc1 [21a, 4-Amino-6-(4-methoxyphenyl)-2-(((6-methylpyridin-2-yl)methyl)thio)pyrimidine-5-carbonitrile] | 29 ± 0.1 | 305 ± 108 | -2 ± 3.5 | – | – | inhibition at 1 µM [2]: 44 ± 3%; inhibition at 1 µM [5]: 32 ± 2%
2 | COc1cccc(-c2nc(SCc3cccc(C)n3)nc(N)c2C#N)c1 [21b, 4-Amino-6-(3-methoxyphenyl)-2-(((6-methylpyridin-2-yl)methyl)thio)pyrimidine-5-carbonitrile] | 7.2 ± 2.4 | – | 3.4 ± 1.9 | – | – | inhibition at 1 µM [2]: 42 ± 11%; inhibition at 1 µM ([3]; read-out: % inhib., A2B): 35 ± 10%; inhibition at 1 µM [5]: 46 ± 1%
3 | COc1ccc(-c2nc(SCc3ncc[nH]3)nc(N)c2C#N)cc1 [21c, 2-(((1H-Imidazol-2-yl)methyl)thio)-4-amino-6-(4-methoxyphenyl)pyrimidine-5-carbonitrile] | 306 ± 17 | 237 ± 48 | 1.4 ± 3.1 | – | – | inhibition at 1 µM [2]: 51 ± 5%
4 | COc1cccc(-c2nc(SCc3ncc[nH]3)nc(N)c2C#N)c1 [21d, 2-(((1H-Imidazol-2-yl)methyl)thio)-4-amino-6-(3-methoxyphenyl)pyrimidine-5-carbonitrile] | 48 ± 2.8 | 208 ± 27 | 4.9 ± 3.3 | 703 ± 50 | 554 ± 273 | –
5 | Cc1cccc(CSc2nc(N)c(C#N)c(-c3cccc(O)c3)n2)n1 [21e, 4-Amino-6-(3-hydroxyphenyl)-2-(((6-methylpyridin-2-yl)methyl)thio)pyrimidine-5-carbonitrile] | 18 ± 2.1 | 126 ± 12 | 18 ± 3.3 | 79 ± 9.4 | 93 ± 63 | –
6 | N#Cc1c(N)nc(SCc2ncc[nH]2)nc1-c1cccc(O)c1 [21f, 2-(((1H-Imidazol-2-yl)methyl)thio)-4-amino-6-(3-hydroxyphenyl)pyrimidine-5-carbonitrile] | 110 ± 31 | 38 ± 7.3 | 41 ± 6.1 | 112 ± 14 | 96 ± 13.3 | –
7 | COc1ccc(-c2c(C#N)c(N)nc(SCc3cccc(C)n3)c2C#N)cc1 [22a, 2-Amino-4-(4-methoxyphenyl)-6-(((6-methylpyridin-2-yl)methyl)thio)pyridine-3,5-dicarbonitrile] | 2.9 ± 0.7 | 30 ± 2.5 | -0.06 ± 3.3 | 701 ± 244 | 35 ± 19 | –
8 | COc1cccc(-c2c(C#N)c(N)nc(SCc3cccc(C)n3)c2C#N)c1 [22b, 2-Amino-4-(3-methoxyphenyl)-6-(((6-methylpyridin-2-yl)methyl)thio)pyridine-3,5-dicarbonitrile] | 0.49 ± 0.06 | 75 ± 30 | 16 ± 2.3 | – | 71 ± 25 | inhibition at 1 µM [2]: 42 ± 11%; EC50 [4]: 1 nM; Ki [6]: 0.21 nM; Ki [7]: 52 nM
9 | Cc1cccc(CSc2nc(N)c(C#N)c(-c3cccc(O)c3)c2C#N)n1 [22e, 2-Amino-4-(3-hydroxyphenyl)-6-(((6-methylpyridin-2-yl)methyl)thio)pyridine-3,5-dicarbonitrile] | 3.5 ± 1.3 | 24 ± 16 | 109 ± 7.8 | 74 ± 3.4 | 15 ± 3.1 | –
10 | CC(=O)Nc1ccc(-c2c(C#N)c(N)nc(SCc3cccc(C)n3)c2C#N)cc1 [22g, N-(4-(2-Amino-3,5-dicyano-6-(((6-methylpyridin-2-yl)methyl)thio)pyridin-4-yl)phenyl)acetamide] | 53 ± 18 | 1.2 ± 0.2 | 122 ± 5.2 | 22 ± 6.7 | 2.8 ± 0.1 | –
11 | CSc1nc(N)c(C#N)c(-c2ccc(NC(C)=O)cc2)c1C#N [compound 12, N-(4-(2-Amino-3,5-dicyano-6-(methylthio)pyridin-4-yl)phenyl)acetamide] | – | – | – | – | – | BBB permeability [8]: poor BBB permeability
12 | CSc1nc(N)c(C#N)c(-c2ccc(NC(C)=O)cc2)n1 [compound 13, N-(4-(6-Amino-5-cyano-2-(methylthio)pyrimidin-4-yl)phenyl)acetamide] | – | – | – | – | – | BBB permeability [8]: poor BBB permeability
13 | COc1ccc(-c2c(C#N)c(N)nc(SC)c2C#N)cc1 [compound 14, 2-Amino-4-(4-methoxyphenyl)-6-(methylthio)pyridine-3,5-dicarbonitrile] | – | – | – | – | – | standard uptake value (SUV), brain uptake [8]: ~ 3 g/mL
14 | COc1ccc(-c2nc(SC)nc(N)c2C#N)cc1 [compound 15, 4-Amino-6-(4-methoxyphenyl)-2-(methylthio)pyrimidine-5-carbonitrile] | – | – | – | – | – | standard uptake value (SUV), brain uptake [8]: ~ 3 g/mL
